Measurements: ChEMBL document CHEMBL4251576, “Synthesis and biological evaluation of curcumin inspired imidazo[1,2-a]pyridine analogues as tubulin polymerization inhibitors” (Eur J Med Chem, 2018)
Calls of active or inactive are those of the source. The calls are words filed in the database; no cut-off is given here.

What was measured:
PC-3 [1] = experiment: Cell cycle arrest in human PC3 cells assessed as accumulation at G0/G1 phase after 24 hrs by propidium iodide staining-based flow cytometric method; format: functional
PC-3 [2] = experiment: Induction of mitochondrial membrane depolarization in human PC3 cells at 4 uM after 24 hrs by JC1 staining-based flow cytometric method (reference value: 11.9%); format: functional
PC-3 [3] = experiment: Induction of apoptosis in human PC3 cells after 24 hrs by FITC-annexin V/propidium iodide staining-based flow cytometric method; format: functional, cell-based
PC-3 [4] = experiment: Cell cycle arrest in human PC3 cells assessed as accumulation at S phase at 1 uM after 24 hrs by propidium iodide staining-based flow cytometric method (reference value: 8.08%); format: functional
PC-3 [5] = experiment: Cell cycle arrest in human PC3 cells assessed as accumulation at S phase at 2 uM after 24 hrs by propidium iodide staining-based flow cytometric method (reference value: 8.08%); format: functional
[6] = Selectivity index, ratio of IC50 for human RWPE1 cells to IC50 for human PC3 cells; format: toxicity; conditions: RWPE1 cells versus PC3 cells, read-out: Ratio IC50
PC-3 [7] = experiment: Induction of apoptosis in human PC3 cells assessed as nuclei condensation at 1 to 2 uM after 48 hrs by DAPI staining-based fluorescence microscopic method; format: functional, cell-based
Method in brief: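 PC-3 cells (25000/well) adhered overnight, then treated 48 h at 1 or 2 µM. After PBS wash, fixed 20 min in 4% neutral buffered formalin, permeabilized 5 min with 0.2% Triton X, and stained 10 min at room temperature with DAPI (1 µg/mL). Nuclei viewed by fluorescence microscopy (ex 350 nm, em 460 nm, 200x).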

PC-3 [8] = experiment: Potency index, ratio of curcumin IC50 to test compound IC50 for human PC3 cells; format: functional
PC-3 [9] = experiment: Induction of apoptosis in human PC3 cells assessed as early apoptotic cells at 2 uM after 24 hrs by FITC-annexin V/propidium iodide staining-based flow cytometric method (reference value: 7.62%); format: functional
RWPE-1 = experiment: Cytotoxicity against human RWPE1 cells assessed as inhibition of cell viability after 48 hrs by MTT assay; format: cell-based; conditions: RWPE-1, 48 h
Method in brief: (§1)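 Cells were seeded at 2.5‒5 x 10^3 per well in DMEM or RPMI with 10% FBS and grown 24 h at 37 °C under CO2. Compounds diluted in medium were added alongside vehicle control for 48 h. MTT (0.5 mg/mL) was added for 4 h, formazan dissolved in DMSO and absorbance read at 570 nm. IC50 is the concentration giving 50% loss of viability; mean ± SD of three experiments, each in triplicate.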

PC-3 [10] = experiment: Induction of apoptosis in human PC3 cells assessed as chromatin condensation at 0.5 uM after 48 hrs by acridine orange/ethidium bromide staining-based fluorescence inverted microscopic method; format: functional, cell-based
Method in brief: (§2)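 PC-3 cells (25000/well) grown 24 h, then exposed 48 h to 0.5, 1 or 2 µM with DMSO control. After PBS wash, stained with acridine orange and ethidium bromide (10 µg/mL each) and imaged at once by fluorescence inverted microscopy (ex 488 nm, em 530 nm, 200x).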

PC-3 [11] = experiment: Cytotoxicity against human PC3 cells assessed as inhibition of cell viability after 48 hrs by MTT assay; format: functional, cell-based; conditions: PC-3, 48 h; method in brief: as §1
PC-3 [12] = experiment: Induction of reactive oxygen species formation in human PC3 cells at 1 to 2 uM after 6 hrs by DCFDA staining-based flow cytometric method; format: functional, cell-based
Method in brief: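 PC-3 cells at 1 x 10^5 cells/mL adhered overnight, then exposed to 1 or 2 µM. Medium replaced with DCFDA (10 µM) for 0.5 h at room temperature in the dark; fluorescence read by flow cytometry (ex 488 nm, em 530 nm). Mean ± SEM of three experiments, one-way ANOVA with Dunnett's test.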

PC-3 [13] = experiment: Cell cycle arrest in human PC3 cells assessed as accumulation at subG1 phase at 2 uM after 24 hrs by propidium iodide staining-based flow cytometric method (reference value: 0.38%); format: functional
PC-3 [14] = experiment: Induction of apoptosis in human PC3 cells assessed as apoptotic body formation at 1 uM after 48 hrs by acridine orange/ethidium bromide staining-based fluorescence inverted microscopic method; format: functional, cell-based; method in brief: as §2
Sus scrofa = species on record: Sus scrofa; experiment: (§3) Inhibition of tubulin polymerization in porcine brain at 10 uM after 60 mins by fluorescence assay
Method in brief: (§4)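 Cell-free kit assay using porcine brain tubulin (2 mg/mL) in 80 mM PIPES pH 6.9 with 2.0 mM MgCl2, 0.5 mM EGTA, 1.0 mM GTP and glycerol; compound at 10 µM final, nocodazole as positive control. Polymerization tracked over time as fluorescence of a reporter incorporated into microtubules (ex 360 nm, em 440 nm), with inhibition relative to control.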

[15] = as §3; design: species or system Sus scrofa; method in brief: as §4
PC-3 [16] = experiment: Cell cycle arrest in human PC3 cells assessed as accumulation at G2/M phase at 2 uM after 24 hrs by propidium iodide staining-based flow cytometric method (reference value: 33.13%); format: functional
PC-3 [17] = experiment: Induction of apoptosis in human PC3 cells assessed as destructive fragmentation of nuclei at 2 uM after 48 hrs by acridine orange/ethidium bromide staining-based fluorescence inverted microscopic method; format: functional, cell-based; method in brief: as §2
PC-3 [18] = experiment: Induction of mitochondrial membrane depolarization in human PC3 cells after 24 hrs by JC1 staining-based flow cytometric method; format: functional, cell-based
PC-3 [19] = experiment: Induction of apoptosis in human PC3 cells assessed as necrotic cells at 4 uM after 24 hrs by FITC-annexin V/propidium iodide staining-based flow cytometric method (reference value: 0.32%); format: functional
NCI-H460 = experiment: Cytotoxicity against human NCI-H460 cells assessed as inhibition of cell viability after 48 hrs by MTT assay; format: functional, cell-based; conditions: NCI-H460, 48 h; method in brief: as §1
PC-3 [20] = experiment: Induction of apoptosis in human PC3 cells assessed as late apoptotic cells at 4 uM after 24 hrs by FITC-annexin V/propidium iodide staining-based flow cytometric method (reference value: 5.75%); format: functional
PC-3 [21] = experiment: Induction of apoptosis in human PC3 cells assessed as early apoptotic cells at 4 uM after 24 hrs by FITC-annexin V/propidium iodide staining-based flow cytometric method (reference value: 7.62%); format: functional
PC-3 [22] = experiment: Cell cycle arrest in human PC3 cells assessed as accumulation at G0/G1 phase at 2 uM after 24 hrs by propidium iodide staining-based flow cytometric method (reference value: 58.41%); format: functional
DU-145 [23] = experiment: Potency index, ratio of curcumin IC50 to test compound IC50 for human DU145 cells; format: functional
DU-145 [24] = experiment: Cytotoxicity against human DU145 cells assessed as inhibition of cell viability after 48 hrs by MTT assay; format: functional, cell-based; conditions: DU-145, 48 h; method in brief: as §1
PC-3 [25] = experiment: Induction of apoptosis in human PC3 cells assessed as late apoptotic cells at 2 uM after 24 hrs by FITC-annexin V/propidium iodide staining-based flow cytometric method (reference value: 5.75%); format: functional
PC-3 [26] = experiment: Cell cycle arrest in human PC3 cells assessed as accumulation at G2/M phase at 1 uM after 24 hrs by propidium iodide staining-based flow cytometric method (reference value: 33.13%); format: functional
PC-3 [27] = experiment: Induction of mitochondrial membrane depolarization in human PC3 cells at 2 uM after 24 hrs by JC1 staining-based flow cytometric method (reference value: 11.9%); format: functional
HeLa = experiment: Cytotoxicity against human HeLa cells assessed as inhibition of cell viability after 48 hrs by MTT assay; format: functional, cell-based; method in brief: as §1

Which results are given for COc1cc(OC)c(/C=C/C(=O)/C=C/c2nc3ccccn3c2-c2ccc(F)c(F)c2)c(OC)c1?
Activity (PC-3 [1]): Dose-dependent effect; Activity (PC-3 [2]): 52.3%; Activity (PC-3 [3]): Dose-dependent effect; Activity (PC-3 [4]): 9.97%; Activity (PC-3 [5]): 0.76%; selectivity ratio [6]: 2; Activity (PC-3 [7]): Active; Ratio IC50 (PC-3 [8]): 8.9; Activity (PC-3 [9]): 3.4%; IC50 (RWPE-1): 4.23 µM; Activity (PC-3 [10]): Active; IC50 (PC-3 [11]): 2.11 µM; Activity (PC-3 [12]): Active; Activity (PC-3 [13]): 0.74%; Activity (PC-3 [14]): Active; inhibition (Sus scrofa): Dose-dependent effect; IC50 [15]: 8.44 µM; Activity (PC-3 [16]): 55.84%; Activity (PC-3 [17]): Active; Activity (PC-3 [18]): Dose-dependent effect; Activity (PC-3 [19]): 3.12%; IC50 (NCI-H460): 2.63 µM; Activity (PC-3 [20]): 48.34%; Activity (PC-3 [21]): 7.3%; Activity (PC-3 [22]): 32.66%; Ratio IC50 (DU-145 [23]): 11.1; IC50 (DU-145 [24]): 2.97 µM; Activity (PC-3 [25]): 27.94%; Activity (PC-3 [26]): 44.65%; Activity (PC-3 [27]): 23.67%; IC50 (HeLa): 2.53 µM
